Measured values collected from several papers.
Lines come from different studies, so protocols differ.
Target: Mitogen-activated protein kinase kinase kinase 5 (MAP3K5, Homo sapiens, UniProt Q99683)
One construct used (Q99683 1-1374): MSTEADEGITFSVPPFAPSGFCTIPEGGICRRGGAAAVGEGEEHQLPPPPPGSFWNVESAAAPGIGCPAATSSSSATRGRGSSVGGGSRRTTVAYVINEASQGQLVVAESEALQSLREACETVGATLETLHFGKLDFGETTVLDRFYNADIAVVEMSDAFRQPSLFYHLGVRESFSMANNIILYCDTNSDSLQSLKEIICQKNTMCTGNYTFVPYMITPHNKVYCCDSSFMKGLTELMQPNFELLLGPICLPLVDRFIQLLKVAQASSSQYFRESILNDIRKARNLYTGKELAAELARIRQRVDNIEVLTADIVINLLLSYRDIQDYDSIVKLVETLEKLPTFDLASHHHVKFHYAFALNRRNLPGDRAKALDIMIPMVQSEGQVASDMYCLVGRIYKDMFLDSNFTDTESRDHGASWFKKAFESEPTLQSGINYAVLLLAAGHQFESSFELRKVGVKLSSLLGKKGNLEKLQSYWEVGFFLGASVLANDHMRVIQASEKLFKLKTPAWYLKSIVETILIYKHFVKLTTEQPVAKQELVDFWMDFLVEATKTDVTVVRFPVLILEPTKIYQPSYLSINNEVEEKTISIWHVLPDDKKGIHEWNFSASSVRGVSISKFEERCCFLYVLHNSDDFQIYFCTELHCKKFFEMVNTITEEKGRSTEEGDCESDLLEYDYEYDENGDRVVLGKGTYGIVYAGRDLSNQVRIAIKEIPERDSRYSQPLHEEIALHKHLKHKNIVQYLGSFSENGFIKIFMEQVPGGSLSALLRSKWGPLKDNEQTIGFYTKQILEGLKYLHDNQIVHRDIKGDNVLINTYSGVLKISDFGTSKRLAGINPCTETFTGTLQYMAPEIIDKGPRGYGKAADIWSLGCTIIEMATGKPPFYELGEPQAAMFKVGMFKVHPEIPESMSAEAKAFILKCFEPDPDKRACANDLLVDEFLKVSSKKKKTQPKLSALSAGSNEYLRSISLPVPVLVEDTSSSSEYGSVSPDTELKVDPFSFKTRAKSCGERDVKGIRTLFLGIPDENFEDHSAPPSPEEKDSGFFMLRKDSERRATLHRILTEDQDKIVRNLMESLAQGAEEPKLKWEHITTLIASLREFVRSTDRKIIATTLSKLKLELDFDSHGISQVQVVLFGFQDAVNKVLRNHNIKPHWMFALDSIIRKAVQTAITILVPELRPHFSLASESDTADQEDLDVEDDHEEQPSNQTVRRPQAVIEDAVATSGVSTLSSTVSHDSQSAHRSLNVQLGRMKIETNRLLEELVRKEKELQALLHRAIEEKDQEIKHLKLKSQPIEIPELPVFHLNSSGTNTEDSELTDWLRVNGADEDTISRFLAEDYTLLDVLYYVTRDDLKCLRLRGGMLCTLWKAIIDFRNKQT

| SMILES | effect on | method | tested at | remaining binding |
| --- | --- | --- | --- | --- |
| F[C@@H]1CCN(c2nccc(-c3cnn4ncccc34)n2)C1 | binding |  | 1 µM | 83% |
| O=C(Nc1c[nH]nc1C(=O)NC1CCNCC1)c1cc(F)cc(F)c1 | binding | competition with immobilised ligand | 1 µM | 100% |
| CC1CCCN1c1nccc(-c2cnn3ncccc23)n1 (stereo not drawn) | binding |  | 1 µM | 79% |
| CNC(=O)[C@@H]1CC[C@@H](n2c(-c3ccc4cnccc4c3)nc3ccc(C(=O)NCc4cccc(C(N)=O)c4)cc32)C1 | binding | competition with immobilised ligand | 1 µM | 92% |
| C[C@@H]1CN(c2cc(-c3nn(C)c4ccc(OC5(C)CC5)cc34)ncn2)C[C@H](C)O1 | cell-free assay | competition with immobilised ligand | 1 µM | 100% |
| CN(CCCC(F)(F)F)c1nccc(-c2cnn3ncccc23)n1 | binding |  | 1 µM | 76% |
| O=C(O)[C@@H]1[C@@H](Cn2nnc3ccccc3c2=O)CC[C@H]1C(=O)c1ccc(OCCC2CCOCC2)cc1 | cell-free assay | competition with immobilised ligand | 1 µM | 94% |
| CN(C)c1ncc(F)c(-c2cnn3ncccc23)n1 | binding |  | 1 µM | 100% |
| Cc1nc(N2CC[C@@H](O)C2)ncc1-c1cc(C(F)(F)F)cc2[nH]ncc12 | binding | competition with immobilised ligand | 1 µM | 100% |
| C[C@@H](c1ccc(-n2cnc3c(N)ncnc32)cc1)N1CCc2nn(C)c(Cc3ccccc3)c2C1=O | binding | competition with immobilised ligand | 0.1 µM | 95% |
| O=C(c1ccc(Nc2ncc(Cl)c(-c3cc4ccccc4s3)n2)cc1)N1CCC(N2CCCC2)CC1 | binding | competition with immobilised ligand | 1 µM | 100% |
| O=C(Nc1ccc(Oc2ccc(F)cc2)cc1)N1CCc2ncccc2[C@H]1c1ccc(F)cc1 | cell-free assay | competition with immobilised ligand | 1 µM | 87% |
| O=C(c1ccc(Nc2nccc(-c3cc4ccccc4s3)n2)cc1)N1CCC(N2CCCC2)CC1 | binding | competition with immobilised ligand | 1 µM | 100% |
| N[C@@H]1CCN(c2nccc(-c3cnn4ncccc34)n2)C1 | binding |  | 1 µM | 100% |
| CCN1CCN(Cc2ccc(C(=O)Nc3ccc(C)c(Oc4ccc5c(c4)CC(=O)N5)c3)cc2C(F)(F)F)CC1 | binding | competition with immobilised ligand | 1 µM | 100% |
| CNC(=O)Nc1ccc2c(c1)CC[C@@]21OC(=O)N(CC(=O)N(Cc2ccc(F)cc2)[C@@H](C)C(F)(F)F)C1=O | cell-free assay | competition with immobilised ligand | 1 µM | 94% |
| Cc1cnc(Nc2ccc(C(=O)N3CCC(N4CCCC4)CC3)cc2)nc1-c1cc2ccccc2s1 | binding | competition with immobilised ligand | 1 µM | 100% |
| COc1ccnn2ncc(-c3ccnc(N(C)C)n3)c12 | binding |  | 1 µM | 100% |
| C=CC(=O)N1CCC(C(=O)NCC(=O)N2CCN(c3nc(-c4cnc(N)nc4C(F)F)nc(N4CCOCC4)n3)CC2)CC1 | binding | competition with immobilised ligand | 1 µM | 100% |
| C[C@H](c1ccnc(Nc2nc3ccc(-c4cc(N(C)C)ncn4)cc3[nH]2)c1)N1CCN(C(=O)CC(F)(F)F)CC1 | cell-free assay | competition with immobilised ligand | 0.1 µM | 100% |
| FC(F)(F)Oc1cccc(-c2cnc3ccc(-c4ccncc4)nn23)c1 | cell-free assay | competition with immobilised ligand | 5 µM | 100% |
